In ChEMBL document CHEMBL1156209, “Hybrid ortho/allosteric ligands for the adenosine A(1) receptor” (J Med Chem, 2010):

Columns and labels:
Adenosine receptor A1 [1] = biological target: T1, Adenosine receptor A1 (Homo sapiens, UniProt P30542); assay: Displacement of […] from human adenosine A1 receptor expressed in CHO cells by scintillation counting; format: cell-based
T1 sequence (P30542 whole entry): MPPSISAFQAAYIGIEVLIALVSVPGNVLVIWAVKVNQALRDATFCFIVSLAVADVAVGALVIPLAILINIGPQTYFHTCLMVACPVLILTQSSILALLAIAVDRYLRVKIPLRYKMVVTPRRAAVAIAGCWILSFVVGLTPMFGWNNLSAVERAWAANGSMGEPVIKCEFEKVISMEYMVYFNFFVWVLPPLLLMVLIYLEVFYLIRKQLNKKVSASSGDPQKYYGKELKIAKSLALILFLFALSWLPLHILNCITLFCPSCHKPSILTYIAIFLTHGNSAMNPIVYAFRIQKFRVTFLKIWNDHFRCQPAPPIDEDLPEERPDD
Summary of the method: (§1)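 Equilibrium competition in 50 mM Tris HCl pH 7.4 with 0.8 IU/mL adenosine deaminase and 1.6 nM [3H]DPCPX. Increasing ligand concentrations ± 10 μM PD81,723. CHO-hA1 membranes (10 μg protein) incubated 1 h at 25 °C. GF/B filtration, scintillation counting. Nonspecific binding defined with 10 μM CPA. High- and low-affinity Ki taken from biphasic curves.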

Adenosine receptor A1 [2] = biological target: T1, Adenosine receptor A1; assay: Displacement of […] from human adenosine A1 receptor expressed in CHO cells by scintillation counting in presence of 10 uM allosteric modulator PD-81723; format: cell-based; summary of the method: as §1
[3] = biological target: T2, Adenosine receptor A1 (Homo sapiens) (UniProt P30542); assay: Displacement of […] from human adenosine A1 receptor expressed in CHO cells by scintillation counting relative to control; format: cell-based; parameters: concentration or dose not given beside the values; summary of the method: as §1
T2 sequence (whole entry): T1 sequence (P30542 whole entry)

[4] = biological target: T2, Adenosine receptor A1 (Homo sapiens); assay: Displacement of [3H]CCPA from human adenosine A1 receptor expressed in CHO cells by scintillation counting relative to control; format: cell-based
Summary of the method: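 Filtration and scintillation counting. Nonspecific binding defined with 10 μM CPA. pKi and maximal displacement given as percent of specific binding. pKi compared by one-way ANOVA with Bonferroni test.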

Adenosine receptor A1 [5] = biological target: T1, Adenosine receptor A1; assay: Agonist activity at human adenosine A1 receptor expressed in CHO cells assessed as [35S]GTPgammaS binding by scintillation counting; format: functional, cell-based
Summary of the method: (§2)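 CHO-hA1 membranes (5 μg protein) preincubated 30 min at 25 °C in 50 mM Tris, 100 mM NaCl, 10 mM MgCl, pH 7.4 with 3 μM GDP and a concentration range of agonist, with or without 10 μM PD81,723. 0.3 nM (final) [35S]GTPγS then added for 45 min at 25 °C. Filtration, washing, scintillation counting. Emax given as percent of maximal stimulation by the reference agonist. Control and PD81,723 pEC50 compared to give fold shift.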

Adenosine receptor A1 [6] = biological target: T1, Adenosine receptor A1; assay: Agonist activity at human adenosine A1 receptor expressed in CHO cells assessed as [35S]GTPgammaS binding by scintillation counting in presence of 10 uM allosteric modulator PD-81723; format: functional, cell-based; summary of the method: as §2
[7] = biological target: T2, Adenosine receptor A1 (Homo sapiens); assay: Agonist activity at human adenosine A1 receptor expressed in CHO cells assessed as [35S]GTPgammaS binding by scintillation counting relative to control; format: functional, cell-based; summary of the method: as §2
[8] = biological target: T2, Adenosine receptor A1 (Homo sapiens); assay: Agonist activity at human adenosine A1 receptor expressed in CHO cells assessed as [35S]GTPgammaS binding by scintillation counting in presence of 10 uM allosteric modulator PD-81723 relative to control; format: functional, cell-based; summary of the method: as §2
[9] = biological target: T2, Adenosine receptor A1 (Homo sapiens); assay: Selectivity ratio of EC50 for human adenosine A1 receptor to EC50 for human adenosine A1 receptor in presence of 10 uM allosteric modulator PD-81723; summary of the method: as §2
Adenosine receptor A1 [10] = biological target: T1, Adenosine receptor A1; assay: Agonist activity at human adenosine A1 receptor expressed in CHO cells assessed as stimulation of ERK1/2 phosphorylation; format: functional, cell-based
Summary of the method: (§3)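 Intact CHO-hA1 cells seeded at 40 000/well. After 6 h, washed and serum-starved in DMEM for 14 h. Pretreated 30 min with 0.8 IU/mL adenosine deaminase, then stimulated 5 min with compound ± 10 μM PD81,723. Lysed; phospho-ERK1/2 read by AlphaScreen SureFire after ≥3 h dark incubation at room temperature. Emax given as percent of the reference agonist. Mean ± SEM of ≥3 experiments. Fold shift in pEC50 versus control.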

Adenosine receptor A1 [11] = biological target: T1, Adenosine receptor A1; assay: Agonist activity at human adenosine A1 receptor expressed in CHO cells assessed as stimulation of ERK1/2 phosphorylation in presence of 10 uM allosteric modulator PD-81723; format: functional, cell-based; summary of the method: as §3
[12] = biological target: T2, Adenosine receptor A1 (Homo sapiens); assay: Selectivity ratio of EC50 for human adenosine A1 receptor-mediated ERK1/2 phosphorylation to EC50 for human adenosine A1 receptor-mediated ERK1/2 phosphorylation in presence of 10 uM allosteric modulator PD-81723 assessed as; summary of the method: as §3
[13] = biological target: T2, Adenosine receptor A1 (Homo sapiens); assay: Agonist activity at human adenosine A1 receptor expressed in CHO cells assessed as stimulation of ERK1/2 phosphorylation relative to control; format: functional, cell-based; summary of the method: as §3
[14] = biological target: T2, Adenosine receptor A1 (Homo sapiens); assay: Agonist activity at human adenosine A1 receptor expressed in CHO cells assessed as stimulation of ERK1/2 phosphorylation in presence of 10 uM allosteric modulator PD-81723 relative to control; format: functional, cell-based; summary of the method: as §3
Adenosine receptor A1 [15] = biological target: T1, Adenosine receptor A1; assay: Enhancement of [3H]CCPA binding to human adenosine A1 receptor expressed in CHO cells by scintillation counting
Adenosine receptor A1 [16] = biological target: T1, Adenosine receptor A1; assay: Displacement of […] from human adenosine A1 receptor expressed in CHO cells at high affinity site by scintillation counting; format: cell-based; summary of the method: as §1
Adenosine receptor A1 [17] = biological target: T1, Adenosine receptor A1; assay: Displacement of […] from human adenosine A1 receptor expressed in CHO cells at low affinity site by scintillation counting; format: cell-based; summary of the method: as §1

Structure (SMILES) | Ki (Adenosine receptor A1 [1]; read-out: Ki) [nM] | Ki (Adenosine receptor A1 [1]; read-out: pKi (converted)) [nM] | Ki (Adenosine receptor A1 [2]; read-out: Ki) [nM] | Activity [3] [%] | Emax [4] [%] | Ki (Adenosine receptor A1 [2]; read-out: pKi (converted)) [nM] | other results
Nc1sc2c(c1C(=O)c1ccc(Cl)c(Cl)c1)CCN(CCCCCOc1ccc(Nc3ncnc4c3ncn4[C@@H]3O[C@H](CO)[C@@H](O)[C@H]3O)cc1)C2 | 219 | 214 | 114 | 100 | 97 | 110 | EC50 (Adenosine receptor A1 [5]; read-out: EC50): 273 nM; EC50 (Adenosine receptor A1 [5]; read-out: pEC50 (converted)): 269 nM; EC50 (Adenosine receptor A1 [6]; read-out: EC50): 52 nM; Emax [7]: 110%; Emax [8]: 97%; Ratio EC50 [9]: 5.2; EC50 (Adenosine receptor A1 [10]; read-out: EC50): 156 nM; EC50 (Adenosine receptor A1 [10]; read-out: pEC50 (converted)): 151 nM; EC50 (Adenosine receptor A1 [11]; read-out: EC50): 89 nM; Ratio EC50 [12]: 1.8; Emax [13]: 114%; Emax [14]: 131%
Nc1sc2c(c1C(=O)c1ccc(Cl)c(Cl)c1)CCN(CCCCCCCCOc1ccc(Nc3ncnc4c3ncn4[C@@H]3O[C@H](CO)[C@@H](O)[C@H]3O)cc1)C2 | 836 | 776 | 591 | 65 |  | 457 | 
Nc1sc2c(c1C(=O)c1ccc(Cl)c(Cl)c1)CCN(CCCCOc1ccc(Nc3ncnc4c3ncn4[C@@H]3O[C@H](CO)[C@@H](O)[C@H]3O)cc1)C2 | 618 |  | 313 | 100 |  |  | 
Nc1sc2c(c1C(=O)c1ccc(Cl)c(Cl)c1)CCN(CCCOc1ccc(Nc3ncnc4c3ncn4[C@@H]3O[C@H](CO)[C@@H](O)[C@H]3O)cc1)C2 | 439 | 417 | 268 | 100 |  | 245 | 
Nc1sc2c(c1C(=O)c1ccc(Cl)c(Cl)c1)CCN(CCCCCCCCCOc1ccc(Nc3ncnc4c3ncn4[C@@H]3O[C@H](CO)[C@@H](O)[C@H]3O)cc1)C2 | 679 | 661 | 651 | 83 | 79 |  | EC50 (Adenosine receptor A1 [5]; read-out: EC50): 390 nM; EC50 (Adenosine receptor A1 [6]; read-out: EC50): 181 nM; EC50 (Adenosine receptor A1 [6]; read-out: pEC50 (converted)): 178 nM; Emax [7]: 110%; Emax [8]: 105%; Ratio EC50 [9]: 2.2; EC50 (Adenosine receptor A1 [10]; read-out: EC50): 1070 nM; EC50 (Adenosine receptor A1 [10]; read-out: pEC50 (converted)): 955 nM; EC50 (Adenosine receptor A1 [11]; read-out: EC50): 813 nM; EC50 (Adenosine receptor A1 [11]; read-out: pEC50 (converted)): 692 nM; Ratio EC50 [12]: 1.3; Emax [13]: 123%; Emax [14]: 122%
Nc1sc2c(c1C(=O)c1ccc(Cl)c(Cl)c1)CCN(CCCCCCOc1ccc(Nc3ncnc4c3ncn4[C@@H]3O[C@H](CO)[C@@H](O)[C@H]3O)cc1)C2 | 419 | 479 | 288 | 103 |  | 275 | 
Nc1sc2c(c1C(=O)c1ccc(Cl)c(Cl)c1)CCN(CCCCCCCCCCOc1ccc(Nc3ncnc4c3ncn4[C@@H]3O[C@H](CO)[C@@H](O)[C@H]3O)cc1)C2 | 1470 | 1260 | 1360 | 55 |  | 1290 | 
Nc1sc2c(c1C(=O)c1ccc(Cl)c(Cl)c1)CCN(CCCCCOc1ccc([N+](=O)[O-])cc1)C2 |  |  |  |  | 185 |  | EC50 (Adenosine receptor A1 [15]): 5200 nM
Nc1sc2c(c1C(=O)c1ccc(Cl)c(Cl)c1)CCN(CCCOc1ccc([N+](=O)[O-])cc1)C2 |  |  |  |  | 204 |  | EC50 (Adenosine receptor A1 [15]): 3700 nM

More lines, main results first:

Ki (Adenosine receptor A1 [1]; read-out: Ki) [nM] | Ki (Adenosine receptor A1 [1]; read-out: pKi (converted)) [nM] | Ki (Adenosine receptor A1 [2]; read-out: Ki) [nM] | Activity [3] [%] | Emax [4] [%] | Ki (Adenosine receptor A1 [2]; read-out: pKi (converted)) [nM] | Structure (SMILES) | other results
751 | 741 | 469 | 100 |  |  | Nc1sc2c(c1C(=O)c1ccc(Cl)c(Cl)c1)CCN(CCOc1ccc(Nc3ncnc4c3ncn4[C@@H]3O[C@H](CO)[C@@H](O)[C@H]3O)cc1)C2 | 
450 |  | 347 | 91 |  |  | Nc1sc2c(c1C(=O)c1ccc(Cl)c(Cl)c1)CCN(CCCCCCCOc1ccc(Nc3ncnc4c3ncn4[C@@H]3O[C@H](CO)[C@@H](O)[C@H]3O)cc1)C2 | 
 |  |  |  | 140 |  | Cc1sc(N)c(C(=O)c2cccc(C(F)(F)F)c2)c1C | 
 |  |  |  | 250 |  | Nc1sc2c(c1C(=O)c1ccc(Cl)c(Cl)c1)CCN(CCOc1ccc([N+](=O)[O-])cc1)C2 | EC50 (Adenosine receptor A1 [15]): 8500 nM
842 | 832 | 195 | 100 | 100 | 191 | COc1ccc(Nc2ncnc3c2ncn3[C@@H]2O[C@H](CO)[C@@H](O)[C@H]2O)cc1 | EC50 (Adenosine receptor A1 [5]; read-out: EC50): 142 nM; EC50 (Adenosine receptor A1 [5]; read-out: pEC50 (converted)): 123 nM; EC50 (Adenosine receptor A1 [6]; read-out: EC50): 29 nM; EC50 (Adenosine receptor A1 [6]; read-out: pEC50 (converted)): 30.2 nM; Emax [7]: 100%; Emax [8]: 91%; Ratio EC50 [9]: 4.9; EC50 (Adenosine receptor A1 [10]; read-out: EC50): 22 nM; EC50 (Adenosine receptor A1 [10]; read-out: pEC50 (converted)): 20.9 nM; EC50 (Adenosine receptor A1 [11]; read-out: EC50): 5 nM; Ratio EC50 [12]: 4.4; Emax [13]: 100%; Emax [14]: 131%; Ki (Adenosine receptor A1 [16]; read-out: Ki): 71 nM; Ki (Adenosine receptor A1 [16]; read-out: pKi (converted)): 42.7 nM; Ki (Adenosine receptor A1 [17]; read-out: Ki): 1990 nM; Ki (Adenosine receptor A1 [17]; read-out: pKi (converted)): 1860 nM
